# Only a selection was taken, and hits are over-represented in it overall.
# bCat KO growth: beta-catenin-lacking colon tumor cell growth suppression | HCT116 beta-catenin knockout viability, CellTiter-Glo, 60 h; hits give low values | viability, % at 10 µM | 140,000 compounds, 1.5% hits | AID 818;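 active = viability at or under a set limit, the compound median less 4 SD, cut at about 6% in these data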;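 also: 0% = Hyamine 1622 control at 20 µM and 100% = untreated cell control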
# HUVEC inhibit: human endothelial cell proliferation inhibition | HUVEC proliferation, CellTiter-Glo luminescence, 72 h; hits give low values | viability, % at 10 µM (by protocol) | 86,000 compounds, 1.1% hits | AID 648;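 active = viability at or below 30%; inactive = viability above 30%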;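 also: 100% = median luminescence of DMSO-only cell control wells on each plate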
# H69AR growth 86K: blocks growth of human H69AR lung tumor cells; H69AR lung tumor viability, ATP luminescence, 72 h; hits give low values; 85,000 compounds, 6% hits; viability, % at 10 µM;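 active = viability at or below 40%; inactive = viability above 40%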;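 also: multidrug resistant small cell line overexpressing MRP-1 efflux transporter; 100% = mean luminescence of untreated control wells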
# Lung fibro prol: blocks proliferation of human lung fibroblasts | LL 47 human lung fibroblast viability, ATP luminescence; hits give low values | viability, % at 10 µM | 85,000 compounds, 1.1% hits;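 active = viability at or below 50% in the single dose screen; inactive = viability above 50%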;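 also: compound exposure lasted 72 h before the ATP readout; 100% = median luminescence of untreated cell-only wells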
#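 Material: human lung fibroblast line LL 47, low passage; Evaluation: viability percentage against median untreated-cell control; Buffer or medium: 15% FBS in IMEM; Incubation: 72 h compound exposure at 37 °C after overnight plating; Dosing: 0.1% DMSO in all compound wells; Measured by: CellTiter-Glo luminescence.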
# PTEN del growth: suppresses growth of cells with PTEN deletion | 140,000 compounds, 1.2% hits | viability, % at 10 µM | HCT116 PTEN-null viability, CellTiter-Glo, 60 h; hits give low values;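 active = viability at or below a set limit, 4 SD under the median of all tested compounds, cut at about 3.7% in these data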;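 also: PTEN knockout HCT116 line with beta catenin targeted HCT116 as companion control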
# Starred values were filed as active, the others as inactive; x = no result shown.
SMILES,bCat KO growth,HUVEC inhibit,H69AR growth 86K,Lung fibro prol,PTEN del growth
COc1cccc(-c2ccc(C#N)c(SCC(=O)NCCc3cccc(Cl)c3)n2)c1,71,x,x,x,73
COc1ccc(NC(=O)c2ccco2)cc1NC(=O)c1cc2ccccc2o1,81,88,76,101,77
CCc1ccc2[nH]c(=O)c(C3C(C#N)=C(N)Oc4c3ccc3cccnc43)cc2c1 (stereo not drawn),13,57,0.8*,70,15
CCOC(=O)COc1ccc(S(=O)(=O)Nc2ccc(C)cc2)cc1,97,11*,94,16*,93
CCc1nnc(NC(=O)Cn2nc(-c3ccc(OC)c(OC)c3)ccc2=O)s1,103,98,89,95,99
O=C(Nc1ccc2nc(-c3cccs3)[nH]c2c1)c1ccco1,86,113,71,102,96
COc1ccc2c(c1)[nH]c(=O)c1sc3ccccc3c12,5.1*,x,x,x,9
Cn1ncc(N=Cc2ccccc2)c1C(=O)Nc1cccc(Cl)c1,59,61,38*,78,62
CCN1C(=O)/C(=C2/Sc3ccc(OC)cc3N2C)SC1=Nc1cccc(O)c1,72,95,24*,80,73
CCc1ccc(C(=O)CN(C#N)c2nc(C)cc(C)n2)cc1,87,55,60,92,84
C=CCOC(=O)CC(NC(=O)c1ccccc1)c1ccccc1 (stereo not drawn),87,92,80,100,97
O=[N+]([O-])c1ccc(/C=N/Nc2nc(N3CCCC3)nc(N3CCCC3)n2)o1,65,6.8*,26*,87,44
COc1ccc(Nc2cc(C)nc3nc(C)nn23)c(OC)c1,86,100,85,97,97
CC(=O)OCCCNc1cc(Sc2nc3ccccc3s2)c2nonc2c1[N+](=O)[O-],3.7*,x,x,x,4
COc1ccc(-c2nnc(CSc3nc4ccccc4c(=O)n3C)o2)cc1OC,71,81,60,95,73
N/C(=N\NC(=O)c1cccs1)c1cc2ccccc2oc1=O,98,x,x,x,80
CCCCCn1c(CN2CCN(c3cccc(Cl)c3)CC2)nc2c1c(=O)[nH]c(=O)n2C,60,64,39*,84,48
COc1ccc(OC)c(/C=C/C(=O)N2C(=O)c3cccc(N)c3C2=O)c1,62,x,x,x,76
O=C1C=C(NCCN2CCOCC2)C(=O)c2cnccc21,1.8*,x,x,x,1.9*
CCC(C)n1c(C)nc2c(c1=O)c1nc3ccccc3nc1n2CCC1=CCCCC1 (stereo not drawn),37,99,3.6*,98,43
Cc1c(C(=O)Nc2cccc(Cl)c2)oc2ccc(S(=O)(=O)N3CCC4(CC3)OCCO4)cc12,45,49,13*,81,28
Cc1c(C(=O)NCCC2=CCCCC2)oc2ccc(S(=O)(=O)N3CCOCC3)cc12,26,53,10*,62,14
Cc1ccc2cc(CN(Cc3ccc(F)cc3)Cc3nnnn3C3CCCC3)c(=O)[nH]c2c1,84,64,36*,101,71
COCC(C)NC(=O)CCS(=O)(=O)c1nc(-c2ccc(OC)cc2)cc(C(F)(F)F)n1 (stereo not drawn),91,x,x,x,101
CCCNC(=O)c1c(NC(=O)C2COc3ccccc3O2)sc2c1CCCC2 (stereo not drawn),38,40,29*,13*,21
SMILES,bCat KO growth,HUVEC inhibit,H69AR growth 86K,Lung fibro prol,PTEN del growth
O=C(Nc1ccc2oc(-c3ccccc3)nc2c1)c1cccs1,79,84,39*,91,77
COc1cccc(-c2nc(NCC3CCCO3)c3ccccc3n2)c1O (stereo not drawn),15,72,32*,84,14
O=C(NCCO)c1c(O)c2cccc3c2n(c1=O)CC3,88,91,x,97,99
COc1cc(C)nc(NCc2ccccc2)n1,97,99,92,91,100
N#Cc1ccc(C(=O)Nc2cccc3ncccc23)c(F)c1,90,x,x,x,92
CC(=O)c1c(C)[nH]c(C(=O)OCC(=O)Nc2ncc(Cl)c(C)c2Cl)c1C,96,94,85,x,98
Cc1nc2c(ccc3nc(NC(=O)c4ccc(S(=O)(=O)N(C)C)cc4)sc32)s1,80,47,35*,95,74
Cc1cc2nc(SCCOC(=O)Nc3cccc(Cl)c3)nc(C)c2cc1C,85,x,x,x,77
Cc1ccc(C)c(OC(=O)c2ccncc2)c1,91,99,70,101,97
O=C(CCc1ccccc1)Nc1ccc2c(c1)OCCO2,98,90,86,95,102
O=C(Nc1ccc2oc(Cc3ccc(Cl)cc3)nc2c1)c1cccnc1,56,80,36*,92,59
COCCCNC(=O)CC(NS(=O)(=O)c1ccc(Cl)cc1)c1ccco1 (stereo not drawn),102,97,106,103,97
CCOc1cc(C(=O)N/N=C/C(Br)=C/c2ccccc2)cc(OCC)c1OCC,14,x,x,x,2.3*
O=C(OCC(=O)N1CCN(C(=O)c2ccco2)CC1)C1=COCCO1,101,91,111,100,110
COc1cc(C2C(C#N)=C(C)NC3=C2C(=O)CC(C)(C)C3)cc(OC)c1O (stereo not drawn),91,113,92,98,96
Cc1ccc(Cn2c(=N)n(CC(O)c3ccco3)c3ccccc32)cc1 (stereo not drawn),62,92,73,90,58
COc1ccc(C(=O)NCC(=O)N2CCC(C)CC2)cc1OC,96,94,103,107,99
CN1CCN(Cc2ccc(OCc3ccccc3)cc2)CC1,89,98,90,x,95
CC(=O)O[C@]1(C(C)=O)CC[C@H]2[C@@H]3C=C(Cl)C4=CC(=O)CC[C@]4(C)[C@H]3CC[C@@]21C,65,87,19*,80,62
Cc1cc(C)n(-c2nc(NCCC(C)C)c3c4c(sc3n2)COC(C)(C)C4)n1,3.6*,13*,1.6*,86,4
CC1=CC(C)C2C(=O)N(CCC[N+](C)(C)C)C(=O)C2C1 (stereo not drawn),100,86,92,99,91
COc1ccc(NC(=O)CN(c2cc(C)cc(C)c2)S(=O)(=O)c2c(C)noc2C)cc1OC,80,108,83,96,87
CCOC(=O)c1ccc2c(c1)nc(COc1ccccc1C#N)n2CC,x,78,20*,99,x
NC(=O)C1CCN(c2nc(C3CC3)nc3c2nnn3Cc2ccccc2)CC1,102,93,78,94,110
CCOC(=O)/C(=N\Nc1ccccc1)c1csc(Nc2ccc(C)cc2)n1,42,25*,3.3*,79,34
CCOc1ccc(CCn2c(-c3ccco3)nc3ccccc3c2=O)cc1OCC,32,57,32*,78,30
c1ccc(-n2ncc3c2ncn2nc(CSc4nc5ccccc5s4)nc32)cc1,x,42,29*,62,x
Cc1ccc2sc(NC(=O)CN3C(=O)CCC3=O)nc2c1C,105,104,98,99,108
CCOc1ccc(NC(=O)CCN2CCN(c3ccccc3F)CC2)cc1,43,71,24*,93,44
CCOC(=O)c1ccccc1NS(=O)(=O)c1ccc(C)cc1,23,74,11*,88,21
